Assay results taken from ChEMBL document CHEMBL1151311, “A novel antiprotozoal aminosteroid from Saracha punctata” (J Nat Prod, 1998).

Tests used:
Trypanosoma cruzi [1] = experiment: Trypanocidal activity against Trypanosoma cruzi Tulahuen epimastigotes at 20 ug/ml after 48 hrs relative to control; format: functional; conditions: Tuluhuen
Method in brief: (§1)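 T. cruzi epimastigotes in LIT medium with 10% FCS at 28 °C (inoculum 10^6 cells/mL) were exposed to compound (final DMSO <0.5%) for 48 h. Parasites were counted in a hemocytometer and compared with extract-free controls, in triplicate.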

Trypanosoma cruzi [2] = experiment: Trypanocidal activity against Trypanosoma cruzi Tulahuen epimastigotes at 10 ug/ml after 48 hrs relative to control; format: functional; conditions: Tuluhuen; method in brief: as §1
Trypanosoma cruzi [3] = experiment: Trypanocidal activity against Trypanosoma cruzi Tulahuen epimastigotes at 5 ug/ml after 48 hrs relative to control; format: functional; conditions: Tuluhuen; method in brief: as §1
Trypanosoma cruzi [4] = experiment: Trypanocidal activity against Trypanosoma cruzi Tulahuen epimastigotes at 2.5 ug/ml after 48 hrs relative to control; format: functional; conditions: Tuluhuen; method in brief: as §1
Leishmania braziliensis [5] = experiment: Antileishmanial activity against Leishmania braziliensis MHOM/BR/75/M2903 promastigotes at 20 ug/ml after 72 hrs relative to control; format: functional; conditions: MHOM/BR/75/M2903, 72 h
Method in brief: (§2)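 Promastigotes, 50 000 per well, were exposed to compound in liquid medium (final DMSO <0.1%) at 27 °C for 72 h. Growth was judged by inverted-phase microscopy of a culture drop against extract-free controls. Assays were run in triplicate.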

Leishmania braziliensis [6] = experiment: Antileishmanial activity against Leishmania braziliensis MHOM/BR/75/M2903 promastigotes at 10 ug/ml after 72 hrs relative to control; format: functional; conditions: MHOM/BR/75/M2903, 72 h; method in brief: as §2
Leishmania braziliensis [7] = experiment: Antileishmanial activity against Leishmania braziliensis MHOM/BR/75/M2903 promastigotes at 5 ug/ml after 72 hrs relative to control; format: functional; conditions: MHOM/BR/75/M2903, 72 h; method in brief: as §2
Leishmania braziliensis [8] = experiment: Antileishmanial activity against Leishmania braziliensis MHOM/BR/75/M2903 promastigotes at 2.5 ug/ml after 72 hrs relative to control; format: functional; conditions: MHOM/BR/75/M2903, 72 h; method in brief: as §2
Leishmania chagasi [9] = experiment: Antileishmanial activity against Leishmania donovani chagasi PP75 at 20 ug/ml; format: functional
Leishmania chagasi [10] = experiment: Antileishmanial activity against Leishmania donovani chagasi PP75 at 10 ug/ml; format: functional
Leishmania chagasi [11] = experiment: Antileishmanial activity against Leishmania donovani chagasi PP75 at 5 ug/ml; format: functional
Leishmania chagasi [12] = experiment: Antileishmanial activity against Leishmania donovani chagasi PP75 at 2.5 ug/ml; format: functional
[13] = Cytotoxicity against BALB/c mouse peritoneal macrophages assessed as survival at 20 ug/ml; format: cell-based, Macrophage; conditions: read-out: Activity
[14] = Cytotoxicity against BALB/c mouse peritoneal macrophages assessed as survival at 10 ug/ml; format: cell-based, Macrophage; conditions: read-out: Activity
[15] = Cytotoxicity against BALB/c mouse peritoneal macrophages assessed as survival at 5 ug/ml; format: cell-based, Macrophage; conditions: read-out: Activity
Plasmodium falciparum [16] = experiment: Antimalarial activity against chloroquine-sensitive Plasmodium falciparum 2087 after 24 hrs; format: functional, organism-based
Method in brief: (§3)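 P. falciparum strains 2087 and INDO kept in human erythrocytes. Samples were dissolved with DMSO (≤0.1% in dilutions) in RPMI 1640 and tested in triplicate with O+ red cells at 5% hematocrit and 1% parasitemia. Plates were incubated 24 h at 37 °C by candle-jar, then 48 h more with daily medium change. Parasitemia was counted by day-3 smear; IC50 came from linear regression of % inhibition versus control.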

Plasmodium falciparum [17] = experiment: Antimalarial activity against chloroquine-resistant Plasmodium falciparum Indo after 24 hrs; format: functional, organism-based; method in brief: as §3
KB = experiment: Cytotoxicity against human KB cells; format: cell-based
[18] = Selectivity index, ratio of IC50 for KB cells to IC50 for chloroquine -sensitive Plasmodium falciparum 2087; format: toxicity, cell-based; conditions: human, read-out: Ratio IC50
[19] = Selectivity index, ratio of IC50 for KB cells to IC50 for chloroquine-resistant Plasmodium falciparum INDO; format: toxicity, cell-based; conditions: human, read-out: Ratio IC50
Plasmodium berghei [20] = experiment: Antiplasmodial activity as reduced parasitaemia in Plasmodium berghei NK65 infected mice (Mus musculus) at 32 mg/kg/day for 4 days; format: functional; parameters: scale not given: the % may be the effect or the level left
Method in brief: (§4)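 Four-day suppressive test adapted from Peters: mice were inoculated with P. berghei NK 65 on day 1 and treated daily for four consecutive days. A blood smear was taken on day 5, and parasitemia was compared with infected untreated controls.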

Plasmodium berghei [21] = experiment: Antiplasmodial activity as reduced parasitaemia in Plasmodium berghei NK65 infected mice (Mus musculus) at 16 mg/kg/day for 4 days; format: functional; parameters: scale not given: the % may be the effect or the level left; method in brief: as §4
Plasmodium berghei [22] = experiment: Antiplasmodial activity as reduced parasitaemia in Plasmodium berghei NK65 infected mice (Mus musculus) at 8 mg/kg/day for 4 days; format: functional; parameters: scale not given: the % may be the effect or the level left; method in brief: as §4
Mus musculus [23] = experiment: Toxicity in Plasmodium berghei NK65 infected mice (Mus musculus) at 16 mg/kg administered daily for 4 days; format: organism-based; parameters: dose 16 mg/kg; conditions: in vivo, 96 h
Method in brief: (§5)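 Mice infected with P. berghei NK 65 on day 1 were dosed daily for four consecutive days in the four-day suppressive test. Lethality was recorded on day 4.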

Mus musculus [24] = experiment: Toxicity in Plasmodium berghei NK65 infected mice (Mus musculus) at 8 mg/kg administered daily for 4 days; format: organism-based; parameters: dose 8 mg/kg; conditions: in vivo, 96 h; method in brief: as §5
Leishmania amazonensis [25] = experiment: Antileishmanial activity against Leishmania amazonensis MHOM/GF/84/CAY H-142 promastigotes at 5 ug/ml after 72 hrs relative to control
Leishmania amazonensis [26] = experiment: Antileishmanial activity against Leishmania amazonensis MHOM/GF/84/CAY H-142 promastigotes at 20 ug/ml after 72 hrs relative to control
Leishmania amazonensis [27] = experiment: Antileishmanial activity against Leishmania amazonensis MHOM/GF/84/CAY H-142 promastigotes at 10 ug/ml after 72 hrs relative to control
Leishmania amazonensis [28] = experiment: Antileishmanial activity against Leishmania amazonensis MHOM/GF/84/CAY H-142 promastigotes at 2.5 ug/ml after 72 hrs relative to control

**Q.** For `C[C@H]1CC[C@H]([C@@H](C)[C@H]2CC[C@H]3[C@@H]4CC=C5C[C@@H](N)CC[C@]5(C)[C@H]4CC[C@]23C)NC1`, which inhibition at 20 µg/mL (Trypanosoma cruzi [1]) is on record?
**A.** 100%

**Q.** And the inhibition at 10 µg/mL (Trypanosoma cruzi [2])?
**A.** 50%

**Q.** And the inhibition at 5 µg/mL (Trypanosoma cruzi [3])?
**A.** 0%

**Q.** What about the inhibition at 2.5 µg/mL (Trypanosoma cruzi [4]) of the same compound?
**A.** 0%

**Q.** What about the inhibition at 20 µg/mL (Leishmania braziliensis [5]) of the same compound?
**A.** 100%

**Q.** What about the inhibition at 10 µg/mL (Leishmania braziliensis [6]) of the same compound?
**A.** 100%

**Q.** And the inhibition at 5 µg/mL (Leishmania braziliensis [7])?
**A.** 50%

**Q.** What about the inhibition at 2.5 µg/mL (Leishmania braziliensis [8]) of the same compound?
**A.** 0%

**Q.** What about the inhibition at 20 µg/mL (Leishmania chagasi [9]) of the same compound?
**A.** 100%

**Q.** And the inhibition at 10 µg/mL (Leishmania chagasi [10])?
**A.** 100%

**Q.** And the inhibition at 5 µg/mL (Leishmania chagasi [11])?
**A.** 50%

**Q.** And the inhibition at 2.5 µg/mL (Leishmania chagasi [12])?
**A.** 0%

**Q.** What about the viability at 20 ug/ml [13] of the same compound?
**A.** 0%

**Q.** And the viability at 10 ug/ml [14]?
**A.** 0%

**Q.** And the viability at 5 ug/ml [15]?
**A.** 0%

**Q.** What about the IC50 (Plasmodium falciparum [16]) of the same compound?
**A.** 25 nM

**Q.** What about the IC50 (Plasmodium falciparum [17]) of the same compound?
**A.** 176 nM

**Q.** And the IC50 (KB)?
**A.** 50 µM

**Q.** What about the selectivity ratio [18] of the same compound?
**A.** 2000

**Q.** And the selectivity ratio [19]?
**A.** 286

**Q.** What about the Activity (Plasmodium berghei [20]) of the same compound?
**A.** 69%

**Q.** What about the Activity (Plasmodium berghei [21]) of the same compound?
**A.** 27%

**Q.** And the Activity (Plasmodium berghei [22])?
**A.** 16%

**Q.** And the Activity (Mus musculus [23])?
**A.** Non-toxic

**Q.** And the Activity (Mus musculus [24])?
**A.** Non-toxic

**Q.** And the inhibition at 5 µg/mL (Leishmania amazonensis [25])?
**A.** 50%

**Q.** What about the inhibition at 20 µg/mL (Leishmania amazonensis [26]) of the same compound?
**A.** 100%

**Q.** And the inhibition at 10 µg/mL (Leishmania amazonensis [27])?
**A.** 100%

**Q.** What about the inhibition at 2.5 µg/mL (Leishmania amazonensis [28]) of the same compound?
**A.** 0%

**Q.** For `N=C(N)c1ccc(OCCCCCOc2ccc(C(=N)N)cc2)cc1` [PENTAMIDINE], which inhibition at 10 µg/mL (Trypanosoma cruzi [2]) is on record?
**A.** 100%

**Q.** And the inhibition at 10 µg/mL (Leishmania braziliensis [6])?
**A.** 100%

**Q.** And the inhibition at 10 µg/mL (Leishmania chagasi [10])?
**A.** 100%

**Q.** What about the inhibition at 10 µg/mL (Leishmania amazonensis [27]) of the same compound?
**A.** 100%
